A selection: hits, their analogues and other compounds. The true share with any hit is near 1.6%.
NR2E3 ag-1: agonists of human NR2E3 nuclear receptor. Q9Y5X4. CHO-S Gal4-NCOR/VP16-NR2E3 two-hybrid, luciferase. inhibition of corepressor binding, % at 3.98 µM. 360,000 compounds, 0.35% hits;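 active = inhibition above the mean of all tested compounds plus 3 SD, cut at about 70% in these data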;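 also: 0% = DMSO with NR2E3 transfected cells and 100% = cells lacking NR2E3 construct; higher means lower luciferase signal from less NR2E3 corepressor binding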
Target sequence (Q9Y5X4 whole entry, looked up, the tested form may be a part): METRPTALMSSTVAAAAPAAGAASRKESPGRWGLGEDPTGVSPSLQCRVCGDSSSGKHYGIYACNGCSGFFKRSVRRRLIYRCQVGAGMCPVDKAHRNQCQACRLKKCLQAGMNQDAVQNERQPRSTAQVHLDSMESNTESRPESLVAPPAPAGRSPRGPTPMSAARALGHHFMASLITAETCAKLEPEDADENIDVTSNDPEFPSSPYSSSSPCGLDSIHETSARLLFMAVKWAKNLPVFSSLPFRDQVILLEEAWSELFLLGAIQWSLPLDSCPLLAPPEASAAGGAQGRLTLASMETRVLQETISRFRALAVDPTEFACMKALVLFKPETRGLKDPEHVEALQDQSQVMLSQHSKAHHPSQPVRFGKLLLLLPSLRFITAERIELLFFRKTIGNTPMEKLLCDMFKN
PKA-R2B activ: PKA-R2B complex activation | P22694+P31323 | 340,000 compounds, 0.079% hits | activation, % at 11.4 µM | PKA-R2B holoenzyme dissociation, Cy5-IP20 fluorescence polarization; R2B truncated from residue 108, S112A mutant; 0% DMSO only, 100% 113 µM cGMP;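 active = activation above a cutoff set at the mean over all compounds plus 3 SD, cut at about 18% in these data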;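 also: higher means more holoenzyme dissociation and a rise in polarization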
PKA-R1A act: PKA-R1A complex activation | P00514+P68181 | PKA-R1A dissociation, Cy5-IP20 fluorescence polarization; scaled: DMSO 0%, 113 µM cGMP 100% | activation, % at 11.4 µM | 340,000 compounds, 0.083% hits | AID 504707;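 active = percent activation above the mean of all tested compounds plus 3 SD, cut at about 19% in these data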;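 also: higher means more PKAc released from R1A so a rise in polarization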
NR1D1 modulator: Rev-erb alpha (human) modulation | Rev-erbα–FITC-DNA binding, fluorescence polarization, 90 min | activity, % at 10 µM | 370,000 compounds, 0.79% hits | AID 1259318;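 active = activity above about 14%, limit read from the data; passing the limit was not always enough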;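 also: 0% = DMSO wells with 35 nM protein and 100% = DMSO wells with 750 nM protein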
NR2E3 ag-2: agonists of human nuclear receptor NR2E3; 320,000 compounds, 0.12% hits; Q9Y5X4; GST-NR2E3/biotin-RetCOR TR-FRET, 1536-well; inhibition of corepressor binding, % at 4.78 µM;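 active = percent inhibition above the cutoff of mean plus 3 SD of all tested compounds, set per screening campaign, cut at about 20% in these data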;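 also: 0% = DMSO wells and 100% = biotin wells as full block of FRET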
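Test system: GST-NR2E3 and biotin-RetCOR proteins | Quantity: 1.35 nM GST-tagged NR2E3 final | Medium: Tris pH 7.5 | Also added: 7 nM biotin-RetCOR | Dosing: Compound at 4.8 µM, single dose | Timing: 5 h at 4 °C | Detection: Time-resolved FRET | Read-out basis: Percent inhibition | Benchmarks: Biotin wells as high control, 0.6% DMSO wells as low control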
PG9 binder: binds the HIV-1 gp120 antibody PG9; inhibition, % at 6.7 µM; AID 624416; TR-FRET gp120-PG9 antibody binding; 360,000 compounds, 0.43% hits; in the data active = inhibition above about 8.5%
PG9 bind confirm: PG9 antibody binding, confirmed; shares compounds with PG9 binder; TR-FRET PG9 antibody binding, biochemical; inhibition, % at 6.7 µM; 1,500 compounds, 90% hits; AID 651571; in the data active = inhibition above about 9%
PGV04 counter: PGV04 control antibody binding, counter-screen | shares compounds with PG9 binder | TR-FRET PGV04 antibody-gp120 binding, biochemical | inhibition, % at 6.7 µM | 1,500 compounds, 95% hits; in the data active = inhibition above about 9.5%
Rev-erbA confirm: confirmation of modulators of human Rev-erb alpha DNA binding; activation, % at 25 µM; Rev-erb alpha FITC-DNA binding, fluorescence polarization, 90 min; AID 1259319; shares compounds with NR1D1 modulator; 3,000 compounds, 61% hits;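 active = activation at or above a set limit, or at least 3 SD above the negative control mean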;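 also: 0% = 35 nM protein with DMSO and 100% = 750 nM protein high control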
RORg DNA counter: RORgamma DNA-binding activity, dose-response counter-screen; IC50, µM; shares compounds with NR1D1 modulator; purified RORgamma protein-FITC-DNA binding, fluorescence polarization; 910 compounds, 8% hits; AID 1259320;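 active = Compounds whose fitted half-maximal concentration for disrupting protein-DNA binding is below 10 micromolar; the record names Rev-erb in its text, so the target is in doubt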
Numbers without * were called inactive; i = inactive; / = no result shown.

SMILES | NR2E3 ag-1 | PKA-R2B activ | PKA-R1A act | NR1D1 modulator | NR2E3 ag-2 | PG9 binder | PG9 bind confirm | PGV04 counter | Rev-erbA confirm | others
Cc1cc(NC(=O)CSc2nc(-c3ccccc3)c(C#N)c(=O)[nH]2)no1 | 12 | -12 | -10 | 3 | 8 | 18* | 28* | 35* | /
Cc1cn2c(=O)c3ncn(C4OC(CO)C(O)C4O)c3n(C)c2n1 (configuration not stated) | / | / | / | -3 | / | 1 | / | / | /
c1ccc2c(c1)oc1c(Nc3ccc4c(c3)OCO4)ncnc12 | -119 | 3 | -14 | -13 | 3 | 2 | / | / | /
CCCCN1C[C@@H](COCc2ccccc2)Oc2cc(F)ccc2S1(=O)=O | / | / | / | -2 | / | / | / | / | /
O=C(Nc1ccc2c(c1)C(=O)N(c1ccccc1)C2=O)c1cccs1 | -9 | 0 | 16 | 20* | 3 | 22* | 29* | 40* | -6
Cc1ccc(N=Cc2ccc(O)cc2O)cc1F | -14 | 3 | 7 | 1 | 0 | 17* | 11* | 15* | /
Cn1cc(/C=C/c2cc[n+](C)cc2)c2cc(F)ccc21 | -30 | -9 | -12 | / | -11 | / | / | / | /
Cc1nnc(N/N=C/c2ccc(-c3ccc(Br)cc3)o2)n1N | -22 | -9 | -12 | 1 | -4 | -5 | / | / | /
CCc1ccccc1NC(=O)c1nnn(CC(=O)Nc2cccc(C)c2C)c1N | 10 | 2 | 6 | 35* | 6 | 41* | 41* | 48* | 42*
COc1ccc(-c2cc(-c3nnc(SCC(=O)NC4CCCCC4)n3N)[nH]n2)cc1 | / | / | / | -4 | / | / | / | / | /
CSc1sc(-c2nnc(SCC(=O)Nc3ccc(Cl)cc3)n2C)c2c1C=CCC2 | -4 | / | / | 33* | -3 | 29* | 38* | 52* | 7
COC(=O)[C@]12C[C@H](CC(=O)NCc3cccc(C(F)(F)F)c3)C(=O)N(Cc3ccc4c(c3)OCO4)C1=C[C@H](C(C)C)O[C@@H]2C1CC1 | / | / | / | -5 | / | / | / | / | /
C[C@@H](CO)N(Cc1cn(Cc2ccccc2)nn1)S(=O)(=O)c1ccccc1Br | / | / | / | -1 | / | / | / | / | /
COc1cccc(C(=O)Nc2nnc(-c3ccc(OC)cc3OC)s2)c1 | -7 | 1 | 1 | 32* | 1 | 31* | 31* | 41* | 15
C=CCN1[C@H](C)COc2cc(F)ccc2S1(=O)=O | / | / | / | 0 | / | / | / | / | /
COc1cn(-c2ccccc2)nc1C(=O)OCC(=O)Nc1ccc(C)c(C)c1 | -22 | 5 | 8 | -12 | 1 | 4 | / | / | /
NS(=O)(=O)c1ccc(CCNC(=O)c2cc(-c3ccccn3)nc3ccc(Br)cc23)cc1 | 4 | 1 | -9 | 34* | -119 | 17* | 31* | 63* | 30* | RORg DNA counter=>40
Cc1cc2cc3c(cc2nc1SCC(=O)N1CCOCC1)OCO3 | -57 | -2 | -16 | -2 | 4 | -2 | / | / | /
C[C@H]1[C@@H](OC(=O)N2CCCC2)CC[C@@]23CCCN2C(=O)CCC[C@@H]13 | / | / | / | 0 | / | / | / | / | /
CC1(C)Cc2c(C#N)c(N)n(-c3ccccc3)c(=S)c2CO1 | -31 | / | / | -5 | -3 | -1 | / | / | /
Cc1cc(NC(=O)CSc2cc(C)c3ccccc3n2)no1 | -16 | -4 | -1 | 23* | / | 13* | 16* | 42* | 4
COc1cccc(OCC(O)CN2CCC(CN3C(=O)c4cccc5cccc(c45)C3=O)CC2)c1 (configuration not stated) | -36 | -6 | -7 | 0 | 6 | 0 | / | / | /
COc1ccc(C(=O)COC(=O)c2cc(=O)[nH]c3ccccc23)c(OC)c1 | -4 | 18 | 1 | 77* | 4 | 46* | 50* | 78* | 37* | RORg DNA counter=>40
O=C(C1CCC(CNS(=O)(=O)c2cccs2)CC1)N1CCCCC1 (configuration not stated) | -9 | -5 | 8 | -1 | 0 | -1 | / | / | /
COc1ccc(OC)c(Nc2ncnc3ccccc23)c1 | -27 | 2 | 5 | -2 | -1 | -2 | / | / | /
SMILES | NR2E3 ag-1 | PKA-R2B activ | PKA-R1A act | NR1D1 modulator | NR2E3 ag-2 | PG9 binder | PG9 bind confirm | PGV04 counter | Rev-erbA confirm | others
Cc1ccsc1C(=O)Nc1ccc(O)c(-c2nc3ccccc3s2)c1 | -50 | -15 | -6 | 450* | 17 | 51* | 58* | 78* | 354* | RORg DNA counter=>40
Brc1ccc2ncc(Br)cc2c1 | -9 | -14 | -7 | 45* | 5 | 12* | 16* | 23* | 33* | RORg DNA counter=>40
COCCn1c(-c2ccc(C)cc2)nc2c(c(=O)c3ccccc3n2C)c1=O | -26 | 2 | 5 | -3 | / | -1 | / | / | /
CCC(=O)Nc1c(C#N)c2nc3ccccc3nc2n1-c1ccc(C)cc1 | -25 | -4 | 11 | 1 | / | 7 | / | / | /
C#CCNC(=O)C[C@H]1C[C@@]2(C(=O)OC)C(=C[C@H](C(C)C)O[C@@H]2C2CC2)N(Cc2ccc(Cl)cc2Cl)C1=O | / | / | / | 0 | / | / | / | / | /
Cc1ccccc1OCCC(=O)Nc1ccc2c(C)cc(=O)oc2c1 | -37 | -14 | -5 | 23* | -4 | 10* | 15* | 38* | 6
C[C@H]1C2CC(OC(=O)Nc3cccc(Cl)c3)C(C2)[C@H]2CCCCN21 (some centres not stated) | / | / | / | 3 | / | / | / | / | /
Cc1cc(Br)cn2c(Cc3cccc(F)c3)c(-c3ccc(C#N)cc3)nc12 | -3 | / | / | 27* | / | 9.2* | 15* | 21* | 13*
N#Cc1c(-c2ccccc2)nc(SCC(=O)Nc2ccccc2)[nH]c1=O | -12 | -10 | 8 | -2 | 11 | 4 | / | / | /
Cc1nc2ccc3nc(NC(=O)c4ccc5c(c4)OCCO5)sc3c2s1 | -36 | -9 | -1 | 78* | -160 | 35* | 27* | 56* | 39* | RORg DNA counter=>40
O=C(Nc1nc(=O)c2ccccc2s1)c1ccc(F)cc1 | -33 | 12 | -7 | 79* | -14 | 42* | 66* | 78* | 70* | RORg DNA counter=>40
COc1ccc2nc(SCC(=O)NC3CCCC3)c(C)cc2c1 | -29 | 2 | -16 | 29* | 9 | 34* | 26* | 33* | 32* | RORg DNA counter=>40
COc1ccc(CC(=O)OCc2cc3ccc(C)cc3[nH]c2=O)cc1 | -28 | 0 | 5 | 34* | 1 | 17* | 18* | 30* | 31*
CCCCc1nnc(SCC(=O)Nc2nccs2)n1C | -18 | -1 | -5 | -2 | -1 | -1 | / | / | /

From PubChem
